Results on five compounds are retold here after ChEMBL document CHEMBL1124493, “Synthesis and tumor uptake of 5-82Br- and 5-131I-labeled 5-halo-1-(2-fluoro-2-deoxy-beta-D-ribofuranosyl)uracils” (J Med Chem, 1989).

The test system of one assay is Nucleic Acid. The assay can be described thus: Incorporation of compound into DNA of human and mammalian cells, by replacing thymidine. Format: functional.
Compound `O=c1[nH]c(=O)n([C@H]2C[C@H](O)[C@@H](CO)O2)cc1Br` [BROXURIDINE] displayed a Replacement of 43%.

For a further assay, the species on record is Mus musculus. The assay can be described thus: Inhibition constant for influx competition with [6-3H]thymidine in mouse erythrocytes. Format: functional. In short, it runs like this:
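Freshly harvested mouse erythrocytes were exposed to various concentrations of test nucleoside and [6-3H]thymidine, and zero-trans thymidine influx was measured. Extracellular [6-3H]thymidine was measured over time by liquid scintillation counting of aliquots. The Ki for competition at the nucleoside transporter was derived by previously described methods.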
On to `O=c1ccn([C@H]2C[C@H](O)[C@@H](CO)O2)c(=O)[nH]1` [DEOXYURIDINE], for which the affinity, expressed as Ki, was 130 µM.
`Cc1cn([C@H]2C[C@H](O)[C@@H](CO)O2)c(=O)[nH]c1=O` [DOXRIBTIMINE]: the affinity, expressed as Ki, was 80 µM.
The same measure, in the same setting: for `O=c1[nH]c(=O)n([C@H]2C[C@H](O)[C@@H](CO)O2)cc1I` [IDOXURIDINE] the value was 210 µM; for `O=c1ccn([C@@H]2O[C@H](CO)[C@@H](O)[C@H]2F)c(=O)[nH]1`, 120 µM; for `O=c1[nH]c(=O)n([C@H]2C[C@H](O)[C@@H](CO)O2)cc1Br` [BROXURIDINE], 140 µM.
